SIRT5 inh – SIRT5 desuccinylase inhibitors, primary screen, biochemical, fluorescence imaging, single point, set 5. 1.1% of 330,000 active. inhibition, % at 15 µM. Purified SirT5, succinyl-peptide AMC, trypsin-coupled fluorescence; in the data active = inhibition above about 15%; inconclusive = no clear call, values can overlap the other calls
Target sequence (Q9NXA8 whole entry, looked up): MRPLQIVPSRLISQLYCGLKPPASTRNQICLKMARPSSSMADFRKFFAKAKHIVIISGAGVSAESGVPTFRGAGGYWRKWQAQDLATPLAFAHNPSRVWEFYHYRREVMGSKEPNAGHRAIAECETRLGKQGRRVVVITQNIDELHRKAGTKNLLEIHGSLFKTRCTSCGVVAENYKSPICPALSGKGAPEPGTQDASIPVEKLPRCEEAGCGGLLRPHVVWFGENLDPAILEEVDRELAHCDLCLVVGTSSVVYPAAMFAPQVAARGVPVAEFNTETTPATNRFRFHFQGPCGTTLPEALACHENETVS
ERAP1 inh – human ERAP1 aminopeptidase inhibitors, primary screen, biochemical, single point, plate reader; 0.15% of 340,000 active; inhibition, % at 10.7 µM; Endoplasmic reticulum aminopeptidase 1 (Homo sapiens), Q9NZ08; recombinant ERAP1, Leu-AMC fluorescence, 60 min; AID 652197, 2013;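 active = mean replicate inhibition of at least 30%, or all replicates individually reaching that 30% level; inactive = mean below 30% and not every replicate reaching it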
MLL AF4-AF9 inh – inhibitors of AF4 peptide binding to AF9, primary screen, biochemical, AlphaScreen, biotin-AF4 peptide, FLAG-AF9, single point; inhibition, % at 10 µM; 0.47% of 350,000 active;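 active = every replicate reaching a set inhibition limit, whatever the replicate mean, cut at about 25% in these data; inconclusive = mean inhibition reaches that limit but some replicates miss it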
E-selectin induc – E-selectin induction in HUVECs, primary screen, imaging, HUVEC, immunofluorescence imaging, single point. P16581. normalized: neutral wells 0, TNF-alpha wells 100. activation, % at 7.58 µM. 0.37% of 260,000 active. AID 686992, 2013;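 active = mean E-selectin-positive cell signal at least 10% of the positive control, reached in at least 60% of replicates, without over 20% cell loss; inconclusive = no rule given, readout overlaps actives, possibly toxicity-flagged; inactive = the rest, including those meeting only one limit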
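material = human umbilical vein endothelial cells (HUVEC), E-selectin induction | quantity = 3,000 cells/well | medium = EGM-2 growth medium on 0.1% gelatin-coated wells | technique = immunofluorescence imaging | read-out basis = % PE-positive cells | control set = TNF-alpha positive control, DMSO neutral control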
S100A4 inh HTS – inhibitors of S100A4-myosin IIA peptide binding, primary screen, biochemical, fluorescence polarization, TAMRA-MyoIIA peptide | Protein S100-A4 (Homo sapiens), P26447 | inhibition, % at 10.7 µM | 0.14% of 360,000 active | AID 652163, 2013;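 active = mean inhibition of at least 70% across replicates, with every replicate also reaching that level; inconclusive = mean inhibition reaches 70% but some replicates fall short; inactive = mean inhibition below 70%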
Target sequence (P26447 whole entry, looked up): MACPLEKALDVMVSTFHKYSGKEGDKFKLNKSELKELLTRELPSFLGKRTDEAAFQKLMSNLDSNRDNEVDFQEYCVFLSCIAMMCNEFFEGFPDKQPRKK
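Test system: S100A4 monomer protein. Medium: HEPES buffer with Ca2+, pH 7.2. Reagent: fluorescent myosin IIA peptide, 5 nM. Compound dosing: single-point compound testing. Timing: 5 min between mix addition and reading. Benchmarks: DMSO neutral and TFP positive wells.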
rRNA inh HTS – reduced GFP signal of wild-type E. coli, primary screen, bacterial rRNA inhibitor project, GFP/RFP fluorescence, OD600, single point; 1.6% of 350,000 active; GFP signal change (wild-type ribosome), % (no concentration beside the values); AID 720706, 2013; E. coli WT GFP vs humanized-ribosome RFP mutants, 24 h; hits give low values; DMSO median 0, no signal -100;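 active = significant combined selectivity score with lowered wild-type GFP, culture density cut under 30%, mutant RFP and density less affected; inactive = any of these conditions unmet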
Each line names hits and unclear results; the compound was inactive in the other large screens. Rows were chosen to be rich in hits. Some 3.4% of all compounds tested hit in one or more screens of this group.

CCc1ccc(/C=N/NC(=O)Cc2ccc(OC)c(OC)c2)s1	rRNA inh HTS -24 (no result: E-selectin induc)
Cc1ccc(S(=O)(=O)N(C)C[C@@H]2OCCCC[C@H](C)Oc3ccc(NS(=O)(=O)c4ccc(Cl)cc4)cc3C(=O)N([C@@H](C)CO)C[C@@H]2C)cc1	SIRT5 inh 22
COc1ccc(NC(=O)Nc2ccc3c(c2)C(=O)N([C@@H](C)CO)C[C@@H](C)[C@@H](CN(C)S(=O)(=O)c2ccc(C)cc2)O3)cc1	SIRT5 inh 18.6
COc1ccc(/C=C\c2cc(OC)c(OC)cc2CC[N+](C)(C)C)cc1OC	ERAP1 inh 99 (no result: rRNA inh HTS)
Cc1ccc(S(=O)(=O)Nc2ccc3c(c2)C(=O)N([C@@H](C)CO)C[C@@H](C)[C@@H](CN(C)S(=O)(=O)c2ccc(Cl)cc2)OCCCC[C@H](C)O3)cc1	none (no result: SIRT5 inh, ERAP1 inh, MLL AF4-AF9 inh, S100A4 inh HTS)
O=C1/C(=C\c2c(NCCOCCO)nc3ccccn3c2=O)SC(=S)N1Cc1ccco1	E-selectin induc 73 (no result: ERAP1 inh)
OCCNc1nc2nonc2nc1NCCO	none
C[n+]1ccc(C(=O)Nc2ccccc2Cl)cc1	ERAP1 inh 102 (no result: E-selectin induc)
Cc1cc2oc(C(=O)Nc3ccc(S(=O)(=O)Nc4onc(C)c4C)cc3)cc(=O)c2cc1Cl	rRNA inh HTS -30 (no result: MLL AF4-AF9 inh, E-selectin induc)
COC(=O)C1(Cc2cc(-c3ccc(OC)cc3OC)no2)CCN(C(=O)OC(C)(C)C)CC1	SIRT5 inh 34
C[C@H](CO)N1C[C@H](C)[C@@H](CN(C)Cc2ccccc2)Oc2ccc(NC(=O)c3ccncc3)cc2C1=O	none
C[C@H]1CN([C@@H](C)CO)C(=O)c2cc(-c3cccnc3)cnc2O[C@@H]1CN(C)C(=O)Nc1ccc(C(F)(F)F)cc1	none
COCCNC(=O)/C(C#N)=C/C(C)=C/c1ccccc1	rRNA inh HTS -22
CN1CCN(C(=O)C[C@@H]2C[C@@H]3c4cc(NC(=O)C5CCC5)ccc4O[C@@H]3[C@@H](CO)O2)CC1	none (no result: SIRT5 inh)
CC(/C=C1\SC(=S)N(NC(=O)c2ccc(O)cc2)C1=O)=C\c1ccccc1	rRNA inh HTS -25 (no result: E-selectin induc)
Cc1ccc(S(=O)(=O)Nc2cccc3c2O[C@@H](CN(C)Cc2ccc4c(c2)OCO4)[C@@H](C)CN([C@@H](C)CO)C3=O)cc1	none
COc1ccc(S(=O)(=O)N(C)C[C@@H]2OCCCC[C@H](C)Oc3ccc(NS(=O)(=O)c4ccccc4)cc3C(=O)N([C@@H](C)CO)C[C@@H]2C)cc1	none (no result: E-selectin induc)
COc1cccc(CNC(=O)CN2C(=O)COc3ccc(S(=O)(=O)N4CCCCCC4)cc32)c1	E-selectin induc 43
C[C@@H]1CCCCO[C@@H](CN(C)Cc2ccc(C(F)(F)F)cc2)[C@@H](C)CN([C@H](C)CO)C(=O)c2cc(NS(=O)(=O)c3ccc(F)cc3)ccc2O1	none
CCC/C(O)=C1\C(=O)CCCC1=NCCc1c(C)[nH]c2ccccc12	SIRT5 inh 25
CO[C@H]1CN(C)C(=O)c2ccc(NC(=O)NC(C)C)cc2OC[C@@H](C)N(C(=O)NC(C)C)C[C@H]1C	S100A4 inh HTS 89
CCCCCc1ccc(-c2ccc(OC)cc2)nc1	rRNA inh HTS -24 (no result: E-selectin induc)
O=C(O)CCNc1cc(N2CCN(C(=O)c3ccco3)CC2)c2noc3c2c1C(=O)c1ccccc1-3	MLL AF4-AF9 inh 56
COCC#Cc1cnc2c(c1)C(=O)N([C@@H](C)CO)C[C@H](C)[C@@H](CN(C)C(=O)c1cccnc1)O2	none
O=C(C[C@@H]1CC[C@@H]2[C@H](COC[C@@H](O)CN2S(=O)(=O)c2cccc(Cl)c2)O1)Nc1ccccc1	none
CCn1c2ccccc2c2cc(/C=N/NC(=O)c3ccc(O)cc3)ccc21	none (no result: SIRT5 inh, E-selectin induc)
COc1ccc(S(=O)(=O)Nc2ccc3c(c2)CC(=O)N([C@@H](C)CO)C[C@@H](C)[C@@H](CN(C)Cc2ccncc2)O3)cc1	none
C[C@@H]1CN([C@@H](C)CO)C(=O)c2cc(NC(=O)Nc3ccc(C(F)(F)F)cc3)ccc2O[C@@H](C)CCCCO[C@H]1CN(C)C(=O)Cc1ccccc1	none
COc1ccc(S(=O)(=O)Nc2ccc3c(c2)C(=O)N([C@H](C)CO)C[C@@H](C)[C@H](CN(C)S(=O)(=O)c2ccccc2)OCCCC[C@@H](C)O3)cc1	SIRT5 inh 19
COc1ccc(NC(=O)N(C)C[C@H]2Oc3ccc(NS(=O)(=O)c4ccc(OC)cc4)cc3CC(=O)N([C@H](C)CO)C[C@@H]2C)cc1	none
COc1ccc(NC(=O)N(C)C[C@H]2OCCCC[C@@H](C)Oc3ccc(NS(=O)(=O)c4ccc(Cl)cc4)cc3C(=O)N([C@@H](C)CO)C[C@H]2C)cc1	none
COC(=O)c1cc(S(=O)(=O)NCC2CCN(CCc3cccs3)CC2)c[nH]1	E-selectin induc 226
COCCNC(=S)N1CCN(c2nc(-c3ccc(Cl)cc3)cs2)CC1	none (no result: E-selectin induc)
Cc1ccc(S(=O)(=O)N(C)C[C@@H]2OCCCC[C@@H](C)Oc3ccc(NS(=O)(=O)c4ccc(F)cc4)cc3C(=O)N([C@@H](C)CO)C[C@@H]2C)cc1	SIRT5 inh 29
C[C@@H]1CN([C@H](C)CO)C(=O)c2cc(NS(=O)(=O)c3ccccc3)ccc2O[C@@H]1CN(C)Cc1ccc(-c2ccccc2)cc1	SIRT5 inh 15.3
Cc1ccccc1-c1cnc2c(c1)C(=O)N([C@@H](C)CO)C[C@@H](C)[C@@H](CN(C)C(=O)c1ccccc1)O2	none (no result: SIRT5 inh, ERAP1 inh, MLL AF4-AF9 inh, S100A4 inh HTS)
Cc1ccc2nc(NC(=O)CSc3ncnc4c3oc3ccccc34)sc2c1	E-selectin induc 82
C[C@H](CO)N1C[C@H](C)[C@@H](CN(C)C(=O)CC2CC2)Oc2ncc(C#CC(C)(C)O)cc2C1=O	none
CCN(c1ccccc1)S(=O)(=O)c1ccc(OC)c(NC(=O)CN2C(=O)NC(C)(C)C2=O)c1	none (no result: E-selectin induc)

Bioassay records (PubChem)
